Experimental data: ChEMBL document CHEMBL4680130, “Substituted 4-phenylthiazoles: Development of potent and selective A, A and dual A/A adenosine receptor antagonists” (Eur J Med Chem, 2020)

What was measured:
Adenosine receptor A1 [1] = biological target: T1, Adenosine receptor A1 (Homo sapiens, UniProt P30542); assay: Displacement of [3H]CCPA from human adenosine receptor A1 expressed in CHO cell membranes incubated for 90 mins by radioligand competition assay; set-up: species or system Cell membrane
T1 sequence (P30542 whole entry): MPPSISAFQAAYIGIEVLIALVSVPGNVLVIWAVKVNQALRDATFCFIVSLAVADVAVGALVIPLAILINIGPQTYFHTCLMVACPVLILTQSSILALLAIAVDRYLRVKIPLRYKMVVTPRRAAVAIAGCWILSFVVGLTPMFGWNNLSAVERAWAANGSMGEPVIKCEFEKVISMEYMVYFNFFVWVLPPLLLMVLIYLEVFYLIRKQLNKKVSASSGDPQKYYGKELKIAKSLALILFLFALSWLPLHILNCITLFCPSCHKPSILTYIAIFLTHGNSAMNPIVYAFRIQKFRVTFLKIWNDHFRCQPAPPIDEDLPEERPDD

Adenosine receptor A1 [2] = biological target: T2, Adenosine receptor A1 (Rattus norvegicus, UniProt P25099); assay: Displacement of [3H]DPCPX from rat brain cortical membrane A1AR in presence of 100 uM of GTP by scintillation counting analysis; type: cell membranes, Cortex, Cell membrane
T2 sequence (P25099 whole entry): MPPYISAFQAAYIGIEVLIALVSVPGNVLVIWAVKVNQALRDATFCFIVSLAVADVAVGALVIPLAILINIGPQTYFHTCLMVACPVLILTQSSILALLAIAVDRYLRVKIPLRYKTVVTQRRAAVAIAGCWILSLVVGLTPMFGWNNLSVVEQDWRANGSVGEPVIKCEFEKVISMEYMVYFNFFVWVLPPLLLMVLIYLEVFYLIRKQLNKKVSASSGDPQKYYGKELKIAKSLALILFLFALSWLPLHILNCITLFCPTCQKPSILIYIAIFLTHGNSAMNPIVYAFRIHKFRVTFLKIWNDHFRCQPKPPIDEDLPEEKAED

Adenosine receptor A2b = biological target: T3, Adenosine receptor A2b (Homo sapiens, UniProt P29275); assay: Displacement of [3H]PSB-603 from human adenosine receptor A2B expressed in CHO cell membranes incubated for 75 mins by radioligand competition assay; set-up: species or system Cell membrane
T3 sequence (P29275 whole entry): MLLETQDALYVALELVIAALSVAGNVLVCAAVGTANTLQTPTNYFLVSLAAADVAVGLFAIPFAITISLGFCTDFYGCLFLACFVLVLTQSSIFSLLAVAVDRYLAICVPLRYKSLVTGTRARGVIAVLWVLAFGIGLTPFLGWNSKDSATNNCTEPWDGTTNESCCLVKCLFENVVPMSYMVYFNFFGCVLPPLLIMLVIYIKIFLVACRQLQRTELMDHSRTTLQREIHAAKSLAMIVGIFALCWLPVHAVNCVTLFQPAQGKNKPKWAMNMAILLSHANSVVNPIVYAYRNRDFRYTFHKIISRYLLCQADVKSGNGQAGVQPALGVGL

Adenosine receptor A1 [3] = biological target: T2, Adenosine receptor A1; assay: Displacement of [3H]DPCPX from rat adenosine receptor A1 by radioligand competition assay
Summary of the method: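 Rat brain cortical membranes, [3H]DPCPX 0.4 nM. Nonspecific binding defined by 10 μM DPCPX. Curves run with and without 100 μM GTP. Incubation 90 min at rt in 50 mM Tris-HCl pH 7.4, after 20 min adenosine deaminase preincubation. Filtration, then scintillation counting. GTP shift is the IC50 with GTP divided by the IC50 without GTP.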

Adenosine receptor A2a = Adenosine receptor A2a (Homo sapiens, UniProt P29274); assay: Displacement of [3H]MSX2 from human adenosine receptor A2A expressed in HEK293 cell membranes incubated for 30 mins by radioligand competition assay; set-up: species or system Cell membrane
Chain of Adenosine receptor A2a (P29274 whole entry): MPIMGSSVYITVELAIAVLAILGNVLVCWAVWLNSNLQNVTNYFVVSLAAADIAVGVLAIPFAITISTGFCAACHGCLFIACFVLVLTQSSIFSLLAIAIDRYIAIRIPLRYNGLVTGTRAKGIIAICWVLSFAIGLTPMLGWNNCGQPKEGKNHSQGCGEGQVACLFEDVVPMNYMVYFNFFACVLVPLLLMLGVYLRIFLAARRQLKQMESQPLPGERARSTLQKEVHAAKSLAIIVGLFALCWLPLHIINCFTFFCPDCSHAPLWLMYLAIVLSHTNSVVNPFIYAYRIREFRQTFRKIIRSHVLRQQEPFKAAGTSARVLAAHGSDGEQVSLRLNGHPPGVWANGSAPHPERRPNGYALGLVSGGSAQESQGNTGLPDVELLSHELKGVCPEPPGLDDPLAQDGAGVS

`COc1ccc(C(=O)Nc2nc(-c3ccccc3)c(C(=O)c3ccc(C)cc3)s2)cc1` was tested, and the Ki (Adenosine receptor A1 [1]) was 9.69 nM, the IC50 (Adenosine receptor A1 [2]) was 0.0763 nM and the Ki (Adenosine receptor A2b) was over 100 nM. It also gave a Ki (Adenosine receptor A1 [3]) of 0.0709 nM and a Ki (Adenosine receptor A2a) of over 1000 nM.
